These results are taken from ChEMBL document CHEMBL3351550, “Synthesis and antiangiogenic activity of 6-amido-2,4,5-trimethylpyridin-3-ols” (2014).

As usually defined, the inhibition is how much of the control response was suppressed.

Test [1] deals with Chorioallantoic membrane. Nature of the test: Antiangiogenic activity in chicken chorioallantoic membrane assessed as inhibition of VEGF-induced blood vessel formation at 0.01 nmol/CAM treated 30 mins after VEGF addition measured after 3 days relative to control. The settings on record: Gallus gallus. The class given is functional, cell membranes. The gist of the method:
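Chick embryo CAM; angiogenesis induced with VEGF (20 ng/CAM) before compound. Compound stock diluted in PBS to 1.0 μM, 10 μL applied to a disk on the CAM, giving 0.01 nmol/CAM. Read-out is the number of new blood vessel branch points in the area under the disk, compared against VEGF-treated CAMs.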

Test [2] has as its system A549. Nature of the test: Antitumor activity in human A549 cells inoculated with chicken chorioallantoic membrane assessed as inhibition of tumor weight at 0.01 pmol/CAM after 5 days. Format: functional. The gist of the method: (§1)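 A549 cells (2×10^6 cells/CAM) in Matrigel inoculated onto chick CAM and treated once with compound at implantation. The tumor mass grown on the CAM was excised and weighed, and inhibition is relative to untreated controls, means ± S.E.M., at least six embryos.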

For test [3], the system named is Chorioallantoic membrane. Nature of the test: Antiangiogenic activity in chicken chorioallantoic membrane assessed as inhibition of VEGF-induced blood vessel formation treated 30 mins after VEGF addition measured after 3 days. The class given is functional, cell membranes. The settings on record: Gallus gallus. The gist of the method: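 VEGF (20 ng/CAM)-induced angiogenesis on chick embryo CAM, with compound applied afterwards on a disk. New vessel branch points under the disk were counted at several doses, mean ± SEM, n at least six. ID50 taken from dose-response curves.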

For test [4], the system named is A549. Put plainly: Antitumor activity in human A549 cells inoculated with chicken chorioallantoic membrane assessed as inhibition of tumor weight at 0.001 pmol/CAM after 5 days. The class given is functional. The gist of the method:
as §1

Test [5] relates to A549. Put plainly: Antitumor activity in human A549 cells inoculated with chicken chorioallantoic membrane assessed as inhibition of tumor weight at 1 pmol/CAM after 5 days. Format: functional. The gist of the method: as §1
In test [6] the test system is A549. Put plainly: Antitumor activity in human A549 cells inoculated with chicken chorioallantoic membrane assessed as inhibition of tumor weight at 0.1 pmol/CAM after 5 days. The class given is functional. In short, it runs like this: as §1
The test system of test [7] is Chorioallantoic membrane. Nature of the test: Antiangiogenic activity in human A549 cells inoculated with chicken chorioallantoic membrane assessed as inhibition of blood vessel branch points around tumor at 0.1 pmol/CAM after 5 days. Format: functional, Gallus gallus. The gist of the method: (§2)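 A549 human lung cancer cells (2×10^6 cells/CAM) in Matrigel implanted on top of the CAM, with compound given once at implantation. New vessel branch points around the tumor were counted as for the VEGF CAM assay. Inhibition is relative to untreated CAMs, mean ± S.E.M. of at least six embryos.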

For test [8], the system named is Chorioallantoic membrane. Nature of the test: Antiangiogenic activity in human A549 cells inoculated with chicken chorioallantoic membrane assessed as inhibition of blood vessel branch points around tumor at 1 pmol/CAM after 5 days. Format: functional, Gallus gallus. The gist of the method: as §2
Test [9] has as its system Chorioallantoic membrane. Put plainly: Antiangiogenic activity in human A549 cells inoculated with chicken chorioallantoic membrane assessed as inhibition of blood vessel branch points around tumor at 0.01 pmol/CAM after 5 days. The class given is functional, Gallus gallus. The gist of the method:
as §2

In the case of `COc1ccc(C(=O)Nc2nc(C)c(O)c(C)c2C)cc1`, in [1], the inhibition stood at 69.7%.
For the molecule `Cc1nc(NC(=O)C(C)C)c(C)c(C)c1O`, in [1], the inhibition is 53.2%.
Same read-out and setting: the result for `Cc1nc(NC(=O)C(C)(C)C)c(C)c(C)c1O` reads 73.2%.
In the case of `Cc1nc(NC(=O)CC(C)C)c(C)c(C)c1O`, the inhibition in test [1] is 75.6%.
The same measure, in the same setting: as for `Cc1nc(NC(=O)c2cccc3ccccc23)c(C)c(C)c1O`, the figure is 75.8%.
Regarding `CC(=O)Nc1nc(C)c(O)c(C)c1C`, the “inhibition (INH)” value in [2] turned out to be 34.2%; in test [4], 20.3%; in test [5], 47.7%; in [6], 37.9%. Moreover, the ID50 in [3] stood at 8.7 fmol. For the same molecule, the inhibition in [1] worked out at 84.8%.
In the case of `Cc1nc(NC(=O)Cc2ccccc2)c(C)c(C)c1O`, the inhibition in [1] amounted to 69.6%.
The same measure, in the same setting: the result for `Cc1nc(NC(=O)c2ccccc2)c(C)c(C)c1O` reads 77.3%; that for `Cc1nc(NC(=O)CCc2ccccc2)c(C)c(C)c1O`, 74.2%.
As for `CCN(CC)CCNC(=O)c1c(C)[nH]c(/C=C2\C(=O)Nc3ccc(F)cc32)c1C`, in test [3], the ID50 was 380 fmol. In addition, the inhibition in [1] worked out at 88.8%.
For `Cc1nc(NC(=O)C2CCCCC2)c(C)c(C)c1O`, the inhibition in [1] stood at 76.3%.
In the case of `CN(C)c1ccc(/C=C2\C(=O)Nc3ccccc32)cc1`, the “inhibition (INH)” value is 25.1% in test [7]; 16.2% in test [2]; 26.8% in test [5]; 36.2% in test [8]; 20.8% in test [9]; 23.4% in test [6]. Also, the ID50 in test [3] amounted to 39.7 fmol. The inhibition in [1] was found to be 78%.
Consider `Cc1nc(NC(=O)c2cccs2)c(C)c(C)c1O`, for which the inhibition in test [1] is 74.8%.
Turning to `CCCCCCCCCCCC(=O)Nc1nc(C)c(O)c(C)c1C`, the “inhibition (INH)” value in test [2] worked out at 26%; in test [4], 21.7%; in test [5], 38.2%; in test [6] it was 31.3%. In test [3], the ID50 was 14.9 fmol. Besides, the inhibition in test [1] was found to be 57.4%.
On to `Cc1nc(NC(=O)c2ccc3c(c2)OCO3)c(C)c(C)c1O`, for which the inhibition in test [1] was found to be 64.8%.
The same measure, in the same setting: the result for `CCCCCCCC(=O)Nc1nc(C)c(O)c(C)c1C` reads 74.7%.
For `CC(=O)Nc1ccc(O)cc1`, in test [3], the ID50 stood at 397 fmol. In [1], the inhibition was found to be 77.9%.
`CCCCCCCCCCCCCCCC(=O)Nc1nc(C)c(O)c(C)c1C`: the inhibition in test [1] is 59.9%.
The same measure, in the same setting: as for `Cc1nc(NC(=O)c2ccc(F)cc2)c(C)c(C)c1O`, the figure is 75.3%.
Turning to `Cc1nc(NC(=O)C2CCCC2)c(C)c(C)c1O`, the “inhibition (INH)” value in test [2] was determined as 24%; in [4] it was 13.2%; in test [5] it was 62.7%; in [6] it was 45.1%. In test [3], the ID50 stood at 3.6 fmol. In addition, the inhibition in [1] was 81.8%.
On to `Cc1nc(NC(=O)CCCCl)c(C)c(C)c1O`, for which the inhibition in test [1] is 70.2%.
Same read-out and setting: as for `Cc1nc(NC(=O)c2ccc(C(C)(C)C)cc2)c(C)c(C)c1O`, the figure is 74.2%.
